NSD2 HMT inh – inhibitors of human histone methyltransferase NSD2 | O96028 | NSD2 peptide methylation, AlphaScreen, 120 min | inhibition, % at 12.5 µM | 310,000 compounds, 0.54% hits | AID 743445; in the data active = inhibition above about 50%
UCH37 inh – human UCH37 deubiquitinating enzyme inhibition | Q9Y5K5 | purified proteasome/UCH37, Ub-AMC cleavage fluorescence | inhibition, % (test concentration not listed) | 330,000 compounds, 0.33% hits;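 active = mean inhibition over replicate wells above about 20%, limit read from the data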
Target sequence (Q9Y5K5 whole entry, looked up): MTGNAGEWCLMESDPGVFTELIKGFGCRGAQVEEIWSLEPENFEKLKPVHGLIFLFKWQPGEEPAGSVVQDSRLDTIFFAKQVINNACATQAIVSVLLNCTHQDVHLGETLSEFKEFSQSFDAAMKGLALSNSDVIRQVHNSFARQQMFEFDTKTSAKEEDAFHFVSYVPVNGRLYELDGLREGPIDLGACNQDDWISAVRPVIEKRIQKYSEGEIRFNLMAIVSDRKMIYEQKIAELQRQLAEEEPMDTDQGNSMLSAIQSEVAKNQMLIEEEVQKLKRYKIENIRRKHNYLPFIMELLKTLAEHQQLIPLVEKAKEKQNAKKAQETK
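Test system – human UCH37 enzyme supplied as purified proteasome complex · Incubation – 30 min preincubation with enzyme, 25 min cleavage at room temperature · Detection – AMC fluorescence from Ub-AMC cleavage, excitation 355 nm, emission 460 nm · Benchmarks – no-proteasome wells (full inhibition) and compound-free wells (no inhibition)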
Casp6 inh – caspase-6 (human) enzyme inhibition. inhibition, % at 12.5 µM. AID 686996. purified caspase-6, Z-VEID-R110 cleavage fluorescence. P55212. 350,000 compounds, 0.53% hits;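 active = mean inhibition across replicates at least about 35%, with every replicate also reaching that limit, limit read from the data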
SIRT5 inh – sirtuin-5 (human) deacylase inhibition; Q9NXA8; inhibition, % at 15 µM; Purified SirT5, succinyl-peptide AMC, trypsin-coupled fluorescence; 330,000 compounds, 1.1% hits; in the data active = inhibition above about 15%
FGF22 binding – shifts melting point of recombinant human FGF22. activity (Tm shift, normalised), % at 9.99 µM. AID 651658. recombinant FGF22 thermal shift, SYPRO orange fluorescence; percent of sucrose octasulfate shift, DMSO zero. 340,000 compounds, 1.5% hits. Q9HCT0;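 active = mean Tm shift, scaled 0 neutral to 100 positive control, at about 1.3% or above, every replicate too, limit read from the data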
Numbers stand for hits; ! = not active in a repeat. A selection: hits, their analogues and other compounds. The true share with any hit is near 2.6%.

How did O=C(CCCN1C(=O)/C(=C/c2ccco2)SC1=S)Nc1ccccc1C(=O)O do in these assays?
UCH37 inh: inactive; Casp6 inh: 61.7; SIRT5 inh: 26.5

How did O=C(C[C@H]1C=C[C@H](NC(=O)Nc2cccc(F)c2)[C@H](CO)O1)NCC1CC1 do in these assays?
Casp6 inh: inactive; SIRT5 inh: inactive; FGF22 binding: inactive

Results for O=C1CCCc2[nH]c(-c3ccccc3)nc21 ?
NSD2 HMT inh: inactive; UCH37 inh: inactive; Casp6 inh: inactive; SIRT5 inh: inactive; FGF22 binding: 42.9

How did O=CC(O)C1OC(=O)C(O)C1O (configuration not stated) do in these assays?
Casp6 inh: 41; SIRT5 inh: inactive; FGF22 binding: inactive

Results for O=C(/C=C/c1cccc([N+](=O)[O-])c1)Nc1cccc(NC(=O)c2cccs2)c1 ?
NSD2 HMT inh: inactive; UCH37 inh: inactive; Casp6 inh: inactive; SIRT5 inh: inactive; FGF22 binding: 1.7

How did O=C(CSc1nnc(COc2ccc(Br)cc2)o1)N1CCOCC1 do in these assays?
NSD2 HMT inh: inactive; UCH37 inh: inactive; Casp6 inh: inactive; SIRT5 inh: inactive; FGF22 binding: inactive

What do the screens show for `CC(C)(C)OC(=O)NN=Cc1ccc(C(=O)O)cc1`?
UCH37 inh: inactive

How did CC(=O)N(C)C[C@H]1Oc2cc(-c3ccc(C)cc3)ccc2S(=O)(=O)N([C@@H](C)CO)C[C@H]1C do in these assays?
Casp6 inh: inactive; SIRT5 inh: inactive; FGF22 binding: inactive

How did COc1ccc(S(=O)(=O)N(C)C[C@H]2OCCCC[C@H](C)Oc3ccc(NS(=O)(=O)c4ccccc4)cc3C(=O)N([C@H](C)CO)C[C@@H]2C)cc1 do in these assays?
Casp6 inh: inactive; SIRT5 inh: inactive; FGF22 binding: inactive

Results for O=C(Nc1ccc(S(=O)(=O)N2CCCCC2c2cccnc2)cc1)c1c(F)cccc1F (configuration not stated) ?
NSD2 HMT inh: inactive; UCH37 inh: inactive; Casp6 inh: inactive; SIRT5 inh: inactive; FGF22 binding: 43.7

Results for O=C(O)c1[nH]c2ccccc2c1C(c1ccccc1)c1c(C(=O)O)[nH]c2ccccc12 ?
NSD2 HMT inh: inactive; UCH37 inh: inactive; Casp6 inh: inactive; SIRT5 inh: inactive

Results for CCOc1ccccc1NC(=S)N(CCOC)C1CCN(C(C)=O)CC1 ?
NSD2 HMT inh: inactive; UCH37 inh: inactive; Casp6 inh: inactive; SIRT5 inh: inactive; FGF22 binding: inactive

What do the screens show for `C=CCNC(=S)NC(CC(=O)OC)c1ccc2c(c1)OCO2` (configuration not stated)?
NSD2 HMT inh: inactive; UCH37 inh: inactive; Casp6 inh: inactive; SIRT5 inh: inactive; FGF22 binding: 43

How did CS/C(=C/[N+](=O)[O-])Nc1cccc2c1C(C)CC2(C)C (configuration not stated) do in these assays?
NSD2 HMT inh: inactive; UCH37 inh: inactive; Casp6 inh: inactive; SIRT5 inh: inactive; FGF22 binding: 43.7

How did CCOC(=O)N1CCN(C(=S)Nc2cc(S(=O)(=O)N3CCOCC3)ccc2Cl)CC1 do in these assays?
NSD2 HMT inh: inactive; UCH37 inh: inactive; Casp6 inh: inactive; SIRT5 inh: inactive; FGF22 binding: 45.4

What do the screens show for `Cc1ccc(C(=O)C2CCN(CC(=O)Nc3nc(C)cs3)CC2)cc1`?
NSD2 HMT inh: inactive; UCH37 inh: inactive; Casp6 inh: inactive; SIRT5 inh: 18.6; FGF22 binding: inactive

How did C[C@H]1CN([C@@H](C)CO)C(=O)c2cc(NC(=O)C3CCCCC3)ccc2O[C@@H]1CN(C)Cc1ccc(Cl)c(Cl)c1 do in these assays?
Casp6 inh: inactive; SIRT5 inh: inactive; FGF22 binding: inactive

What do the screens show for `Cc1cc(=O)[nH]c(N/N=C/c2c(C)nn(-c3ccccc3)c2Cl)n1`?
NSD2 HMT inh: inactive; Casp6 inh: inactive; SIRT5 inh: 16; FGF22 binding: inactive

Results for O=C(O)COc1ccccc1/C=C1\SC(=S)N(/N=C/c2ccccc2O)C1=O ?
NSD2 HMT inh: inactive

How did C[C@H](CO)N1C[C@H](C)[C@@H](CN(C)C(=O)Nc2ccc(F)cc2)Oc2cc(/C=C/c3ccccc3)ccc2S1(=O)=O do in these assays?
Casp6 inh: inactive; SIRT5 inh: 16; FGF22 binding: inactive

What do the screens show for `C[C@H](O)C#Cc1ccc2c(c1)O[C@@H](CN(C)Cc1ccc(-c3ccccc3)cc1)[C@H](C)CN([C@@H](C)CO)S2(=O)=O`?
Casp6 inh: inactive; SIRT5 inh: 17!; FGF22 binding: inactive

What do the screens show for `CN(C)C(=O)c1cccc(-c2ccccc2[C@H]2[C@@H](C#N)N(C(=O)C3CC3)[C@@H]2CO)c1`?
Casp6 inh: inactive; SIRT5 inh: 29; FGF22 binding: inactive
